Active and inactive are the calls of the source. No cut-off for these calls is given here. Non-standard residues stand in square brackets, D forms with d. Residues, ends and D or L forms follow the SMILES beside them. hPhe = N[C@@H](CCc1ccccc1)C(=O)O
Legend:
Splenocyte [1] = assay: Immunosuppressive activity against sheep erythrocytes-induced humoral immune response in CBA mouse splenocyte assessed as inhibition antibody forming cells at 100 ug/ml after 4 days; format: functional; parameters: scale not given: the % may be the effect or the level left
Summary of the method: (§1)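 Donor CBA mice (12-week-old, both sexes) sensitized with 0.2 ml of 1% SRBC suspension; spleens harvested four days later, erythrocytes lysed with 0.83% ammonium chloride. Splenocytes (5 ×10⁶/ml/well) cultured with SRBC (0.1 ml of 0.005% suspension) plus peptides (DMSO, then medium). After four days, antibody-forming cells counted; mean AFC numbers from quadruplicate wells ± SE.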

T-cell = assay: Immunosuppressive effect on CBA mouse T cells assessed as inhibition of mitogen-induced proliferation at 100 ug/ml after 3 days by MTT assay; format: functional, cell-based
[2] = Toxicity in mouse WEHI164 clone 13 cells at 100 ug/ml after 24 hrs by MTT assay; conditions: wehi-164, 24 h
Summary of the method: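 WEHI 164.13 cells exposed 24 h to peptides (DMSO then culture medium) or DMSO control solutions. Viability measured by MTT colorimetric method and expressed as percentage of OD relative to matching solvent dilutions (taken as 100%). Student's t-test for statistics.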

B = assay: Immunosuppressive effect on CBA mouse B cells assessed as inhibition of mitogen-induced proliferation after 3 days by MTT assay; format: functional, cell-based
Splenocyte [3] = assay: Immunosuppressive activity against sheep erythrocytes-induced humoral immune response in CBA mouse splenocyte assessed as inhibition antibody forming cells after 4 days; format: functional, cell-based; summary of the method: as §1

Structure (SMILES)	Activity (Splenocyte [1])	Activity (T-cell)	Activity [2]	Activity (B)	Activity (Splenocyte [3])
CC[C@H](C)[C@@H]1NC(=O)[C@H](CC(C)C)NC(=O)[C@H](Cc2ccccc2)NC(=O)[C@H](CCc2ccccc2)NC(=O)[C@@H]2CCCN2C(=O)[C@@H]2CCCN2C(=O)[C@H](C(C)C)NC(=O)[C@H](CC(C)C)NC(=O)[C@H]([C@@H](C)CC)NC1=O (cyclo(FLIILVPP[hPhe]))	94.5%	Active	–	–	–
CC[C@H](C)[C@@H]1NC(=O)[C@H](CC(C)C)NC(=O)[C@H](CCc2ccccc2)NC(=O)[C@H](Cc2ccccc2)NC(=O)[C@@H]2CCCN2C(=O)[C@@H]2CCCN2C(=O)[C@H](C(C)C)NC(=O)[C@H](CC(C)C)NC(=O)[C@H]([C@@H](C)CC)NC1=O (cyclo(F[hPhe]LIILVPP))	92%	–	47.19%	Active	–
CC[C@H](C)[C@@H]1NC(=O)[C@H](CC(C)C)NC(=O)[C@H](CCc2ccccc2)NC(=O)[C@H](CCc2ccccc2)NC(=O)[C@@H]2CCCN2C(=O)[C@@H]2CCCN2C(=O)[C@H](C(C)C)NC(=O)[C@H](CC(C)C)NC(=O)[C@H]([C@@H](C)CC)NC1=O (cyclo(IILVPP[hPhe][hPhe]L))	–	–	–	Active	Active
